# In paper PMC10413833 (ACS Omega, 2023):
# Assays:
# MRSA1 [1] = assay: In vitro antibacterial activity; type: cell-based; details: Staphylococcus aureus
# MRSA2 = assay: In vitro antibacterial activity; type: cell-based, Staphylococcus aureus
# MRSA3 = assay: In vitro antibacterial activity; type: cell-based; details: Staphylococcus aureus
# MRSA4 = assay: In vitro antibacterial activity; type: cell-based; details: Staphylococcus aureus
# MRSA5 = assay: In vitro antibacterial activity; type: cell-based; details: Staphylococcus aureus
# MRSA1 [2] = assay: In vivo antibacterial activity, survival of MRSA1 infected mice; design: species or system BALB/c mice; details: for survival (%): final survival rate after 7 days
# In short: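 Female BALB/c mice (6–8 weeks, 18-22 g) were housed under SPF conditions. They were infected via the tail vein with 0.1 mL of a Columbia broth culture of clinical MRSA1 diluted to OD600 1.5. One hour later, test compound or vancomycin was given IV at 2.5, 10 or 40 mg/kg; an untreated model group was included. Deaths were recorded daily for 7 days to build survival curves. Tissues were examined by H&E histology.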
# [3] = comparison value for vancomycin ref 18, 19; cited from earlier work
compound,measurement,setting,value
CN[C@H](CC(C)C)C(=O)N[C@H]1C(=O)N[C@@H](CC(N)=O)C(=O)N[C@H]2C(=O)N[C@H]3C(=O)N[C@H](C(=O)N[C@H](C(=O)O)c4cc(O)cc(O)c4-c4cc3ccc4O)[C@H](O)c3ccc(c(Cl)c3)Oc3cc2cc(c3O[C@@H]2O[C@H](CO)[C@@H](O)[C@H](O)[C@H]2O[C@H]2C[C@](C)(N)[C@H](O)[C@H](C)O2)Oc2ccc(cc2Cl)[C@H]1O [vancomycin],MIC,MRSA1 [1],256 µg/mL
same,MIC,MRSA2; Staphylococcus aureus,> 512 µg/mL
same,MIC,MRSA2; clinical isolate MRSA2,>512 µg/mL
same,MIC,MRSA3,512 µg/mL
same,MIC,MRSA4,256 µg/mL
same,MIC,MRSA5,256 µg/mL
same,survival (%),MRSA1 [2]; 2.5 mg/kg (low-dose),0%
same,number of mice surviving,"MRSA1 [2]; 2.5 mg/kg via tail vein, day1, 6 mice",3
same,number of mice surviving,"MRSA1 [2]; 2.5 mg/kg via tail vein, day2, 6 mice",2
same,number of mice surviving,"MRSA1 [2]; 2.5 mg/kg via tail vein, day3, 6 mice",2
same,number of mice surviving,"MRSA1 [2]; 2.5 mg/kg via tail vein, day4, 6 mice",2
same,number of mice surviving,"MRSA1 [2]; 2.5 mg/kg via tail vein, day5, 6 mice",1
same,number of mice surviving,"MRSA1 [2]; 2.5 mg/kg via tail vein, day6, 6 mice",1
same,number of mice surviving,"MRSA1 [2]; 2.5 mg/kg via tail vein, day7, 6 mice",0
same,survival (%),MRSA1 [2]; 10 mg/kg (medium-dose),16.7%
same,number of mice surviving,"MRSA1 [2]; 10 mg/kg via tail vein, day1, 6 mice",6
same,number of mice surviving,"MRSA1 [2]; 10 mg/kg via tail vein, day2, 6 mice",5
same,number of mice surviving,"MRSA1 [2]; 10 mg/kg via tail vein, day3, 6 mice",2
same,number of mice surviving,"MRSA1 [2]; 10 mg/kg via tail vein, day4, 6 mice",2
same,number of mice surviving,"MRSA1 [2]; 10 mg/kg via tail vein, day5, 6 mice",2
same,number of mice surviving,"MRSA1 [2]; 10 mg/kg via tail vein, day6, 6 mice",1
same,number of mice surviving,"MRSA1 [2]; 10 mg/kg via tail vein, day7, 6 mice",1
same,survival (%),MRSA1 [2]; 40 mg/kg (high-dose),33.3%
same,number of mice surviving,"MRSA1 [2]; 40 mg/kg via tail vein, day1, 6 mice",5
same,number of mice surviving,"MRSA1 [2]; 40 mg/kg via tail vein, day2, 6 mice",5
same,number of mice surviving,"MRSA1 [2]; 40 mg/kg via tail vein, day3, 6 mice",5
same,number of mice surviving,"MRSA1 [2]; 40 mg/kg via tail vein, day4, 6 mice",4
same,number of mice surviving,"MRSA1 [2]; 40 mg/kg via tail vein, day5, 6 mice",2
same,number of mice surviving,"MRSA1 [2]; 40 mg/kg via tail vein, day6, 6 mice",2
same,number of mice surviving,"MRSA1 [2]; 40 mg/kg via tail vein, day7, 6 mice",2
same,ED50,MRSA1 [2]; Mus musculus,59.7 mg/kg
same,"kidney infection, H&E staining",MRSA1 [2]; high-dose (40 mg/kg),severe kidney infection
same,"kidney infection, H&E staining",MRSA1 [2]; low-dose (2.5 mg/kg),severe kidney infection
same,"kidney infection, H&E staining",MRSA1 [2]; medium-dose (10 mg/kg),severe kidney infection
same,half-life (T1/2),[3],4.3 ± 1.9 h
